Assay [1] relates to Blood. As to the kind of experiment: Induction of profen release in human whole blood at 10 uM after 22 hrs by HPLC. It counts as functional. An outline of the steps:
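Same blood pool as the COX inhibition runs. Compound incubated 22 h, then the free profen released was measured as a percentage ratio.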

Assay [2] concerns the target Prostaglandin G/H synthase 1 (Homo sapiens, UniProt P23219). Kind of assay: Inhibition of COX1 in human whole blood. It counts as tissue-based.
For assay [3], the target named is T1, Prostaglandin G/H synthase 2 (Homo sapiens, UniProt P35354).
T1 sequence (P35354 whole entry): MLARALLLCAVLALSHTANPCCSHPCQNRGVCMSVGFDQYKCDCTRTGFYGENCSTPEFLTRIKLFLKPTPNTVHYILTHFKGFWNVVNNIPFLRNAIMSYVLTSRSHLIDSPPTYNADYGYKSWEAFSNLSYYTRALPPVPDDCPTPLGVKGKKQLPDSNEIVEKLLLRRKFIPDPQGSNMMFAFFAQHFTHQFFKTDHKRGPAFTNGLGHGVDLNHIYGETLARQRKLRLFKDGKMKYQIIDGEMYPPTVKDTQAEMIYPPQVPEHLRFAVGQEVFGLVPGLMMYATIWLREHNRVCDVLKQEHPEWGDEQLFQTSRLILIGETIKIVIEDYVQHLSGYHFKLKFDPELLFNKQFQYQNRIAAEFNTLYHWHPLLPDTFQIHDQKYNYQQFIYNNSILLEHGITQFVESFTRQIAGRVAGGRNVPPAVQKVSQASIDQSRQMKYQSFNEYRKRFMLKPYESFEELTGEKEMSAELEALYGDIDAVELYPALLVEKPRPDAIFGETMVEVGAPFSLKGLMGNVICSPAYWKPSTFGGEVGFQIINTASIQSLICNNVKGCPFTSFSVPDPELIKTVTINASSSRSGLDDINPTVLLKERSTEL
Kind of assay: Inhibition of COX2 in human whole blood. It counts as tissue-based.

The test system of assay [4] is PC-3. As to the kind of experiment: Antiproliferative activity against human PC3 cells at 100 uM after 72 hrs by MTT assay. It counts as functional. To be noted: PC-3, 72 h. An outline of the steps: (§1)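 PC3 prostate cancer cells kept in RPMI 1640 with 10% fetal calf serum at 37 °C, 5% CO₂. Seeded at 1.8 × 10⁴ cells/well, grown 3 days, then serum-starved 24 h to synchronize. Exposed to compounds at 1, 10, 50 and 100 µM (as solubility allows) in <0.1% DMSO for 72 h. Growth read by colorimetric MTT test.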
For orientation: Tetrazolium assays rely on reduction of a dye to a coloured formazan, in cell work by metabolically active cells.

Assay [5] deals with Blood. Kind of assay: Induction of nitric oxide release in human whole blood after 6 hrs by EPR spectroscopy. It counts as functional, tissue-based.
The subject of assay [6] is PC-3. As to the kind of experiment: Antiproliferative activity against human PC3 cells after 72 hrs by MTT assay. To be noted: PC-3, 72 h. It counts as functional, cell-based. An outline of the steps:
as §1

The text below walks through data of ChEMBL document CHEMBL1156585, “New NSAIDs-NO hybrid molecules with antiproliferative properties on human prostatic cancer cell lines” (Bioorg Med Chem Lett, 2008).

Activity calls are given as the source filed them. The calls are words filed in the database; no cut-off is given here.

Sequence of Prostaglandin G/H synthase 1 (P23219 whole entry): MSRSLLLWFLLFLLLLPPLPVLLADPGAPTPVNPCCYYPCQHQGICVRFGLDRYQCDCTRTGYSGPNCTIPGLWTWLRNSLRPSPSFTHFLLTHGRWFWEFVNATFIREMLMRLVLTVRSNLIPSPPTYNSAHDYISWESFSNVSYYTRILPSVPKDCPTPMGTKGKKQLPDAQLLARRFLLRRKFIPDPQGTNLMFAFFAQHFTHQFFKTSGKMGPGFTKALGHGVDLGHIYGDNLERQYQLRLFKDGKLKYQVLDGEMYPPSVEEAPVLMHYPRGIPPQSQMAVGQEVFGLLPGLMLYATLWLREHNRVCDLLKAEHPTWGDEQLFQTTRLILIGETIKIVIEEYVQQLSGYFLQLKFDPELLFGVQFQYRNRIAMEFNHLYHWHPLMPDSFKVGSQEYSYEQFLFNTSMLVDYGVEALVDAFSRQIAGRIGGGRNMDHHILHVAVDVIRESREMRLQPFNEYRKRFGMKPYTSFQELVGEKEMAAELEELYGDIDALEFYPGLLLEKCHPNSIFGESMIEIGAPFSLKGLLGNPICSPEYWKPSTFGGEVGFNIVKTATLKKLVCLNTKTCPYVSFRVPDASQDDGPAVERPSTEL

The term IC50 denotes the concentration at which inhibition is half-maximal. For orientation: inhibition means the relative decrease from the control value, in per cent. Low readings indicate a response near the control, high ones a response far below the control. `CC(C(=O)OCCO[N+](=O)[O-])c1ccc(C(=O)c2cccs2)cc1` (stereo not drawn) showed an Activity in assay [1] of 46%. Further, the IC50 in assay [2] was 580 nM; in assay [3], 5800 nM. In assay [4], testing at 100 µM gave an inhibition of 7%.
In turn, `CC(COC(=O)C(C)c1ccc(C(=O)c2cccs2)cc1)O[N+](=O)[O-]` (stereo not drawn) returned an Activity in assay [1] of 86%. In addition, the IC50 in assay [2] came to 570 nM; in assay [3], 4560 nM. In assay [4], 100 µM produced 13% inhibition.
Take `CC(COC(=O)C(C)c1cccc(C(=O)c2ccccc2)c1)O[N+](=O)[O-]` (stereo not drawn): in assay [1], the Activity amounted to 70%. Further, the figures for the IC50 in assay [2] and in assay [3] were 600 nM and 730 nM, respectively. In addition, at 100 µM the inhibition in assay [4] was 26%. The outcome in assay [5] was Active.
Consider `CC(C(=O)OCC(CO[N+](=O)[O-])O[N+](=O)[O-])c1ccc(C(=O)c2cccs2)cc1` (stereo not drawn), for which, in assay [1], the Activity worked out at 73%. For the same molecule, the IC50 in assay [2] is 480 nM; in assay [3], 2700 nM. Testing at 100 µM in assay [4] gave an inhibition of 33%.
For the molecule `CC(C(=O)O)c1ccc(C(=O)c2cccs2)cc1` (stereo not drawn) [SUPROFEN], the half-inhibitory concentration (IC50) was determined as 560 nM in assay [2] and 2750 nM in assay [3]. In assay [4], this molecule registered an inhibition at 100 µM of 0%.
Molecule `CC(C(=O)O)c1ccc2c(c1)[nH]c1ccc(Cl)cc12` (stereo not drawn) [CARPROFEN] gave an inhibition at 100 µM in assay [4] of 5%.
`CC(C(=O)OCCO[N+](=O)[O-])c1ccc2c(c1)[nH]c1ccc(Cl)cc12` (stereo not drawn) had an Activity in assay [1] of 88%. The IC50 in assay [6] was found to be 48000 nM; in assay [2], 110000 nM; in assay [3], 65000 nM.
As for `CC(C(=O)OCC(CO[N+](=O)[O-])O[N+](=O)[O-])c1cccc(C(=O)c2ccccc2)c1` (stereo not drawn), the Activity in assay [1] was 79%. The IC50 in assay [2] stood at 580 nM; in assay [3] it was 740 nM. In addition, the inhibition at 100 µM in assay [4] was determined as 21%.
Consider `CC(COC(=O)C(C)c1ccc2c(c1)[nH]c1ccc(Cl)cc12)O[N+](=O)[O-]` (stereo not drawn), for which the Activity in assay [1] was found to be 100%. The IC50 is 48000 nM in assay [6], 123000 nM in assay [2] and 45000 nM in assay [3].
`CC(C(=O)O)c1cccc(C(=O)c2ccccc2)c1` (stereo not drawn) [KETOPROFEN]: testing at 100 µM in assay [4] gave an inhibition of 0%.
The molecule `CC(C(=O)OCCO[N+](=O)[O-])c1cccc(C(=O)c2ccccc2)c1` (stereo not drawn) registered an Activity in assay [1] of 73%. For the same molecule, the IC50 was 450 nM in assay [2] and 770 nM in assay [3]. In assay [4], this molecule yielded an inhibition at 100 µM of 26%.
